# Reference: ChEMBL document CHEMBL1128573, “Synthesis and in vitro evaluation of 4-substituted N-(1,1-dimethylethyl)-3-oxo-4-androstene-17 beta-carboxamides as 5 alpha-reductase inhibitors and antiandrogens” (J Med Chem, 1995)
# Tested on: not listed separately
# Test: In vitro inhibition of 5-alpha-dihydrotestosterone stimulated shionogi cell proliferation.
# Type: functional
# Details: Mus musculus; call rule not given here
# Outline: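 Androgen-sensitive Shionogi mouse mammary carcinoma clone SEM-107 (passage 23) plated at 17400 cells/mL in MEM with 2% dextran-charcoal-treated FCS. Cells grew 13 days with medium changes every 3–4 days, then were methanol-fixed. DNA content was measured, and IC50 was fitted by weighted iterative nonlinear least squares.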
row,Structure (SMILES),IC50
1,CC(C)(C)NC(=O)[C@H]1CCC2C3CCC4=C(S)C(=O)CC[C@]4(C)C3CC[C@@]21C (stereo partly specified),0.279 µM
2,CC(C)(O)C(=O)Nc1ccc([N+](=O)[O-])c(C(F)(F)F)c1 [HYDROXYFLUTAMIDE],0.117 µM
3,CC(C)(C)NC(=O)[C@H]1CCC2C3CCC4=C(O)C(=O)CC[C@]4(C)C3CC[C@@]21C (stereo partly specified),0.242 µM
4,CC(C)(C)NC(=O)[C@H]1CCC2C3CCC4=C(Br)C(=O)CC[C@]4(C)C3CC[C@@]21C (stereo partly specified),0.184 µM
5,CC(C)(C)NC(=O)[C@H]1CCC2C3CCC4=C(Cl)C(=O)CC[C@]4(C)C3CC[C@@]21C (stereo partly specified),0.17 µM

# Tested on: not listed separately
# Test: In vitro inhibition of 5-alpha-dihydrotestosterone stimulated shionogi cell proliferation; NA is not active
# Type: functional, Mus musculus
# Details: not given
# Outline: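 Shionogi mouse mammary carcinoma clone SEM-107 (passage 23), plated at 17400 cells/mL in MEM with 2% charcoal-treated FCS. Grown 13 days with medium changed every 3–4 days. Methanol-fixed, DNA content measured. IC50 by weighted iterative nonlinear least-squares regression; means ± SEM.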
row,Structure (SMILES),IC50
1,CC(C)(C)NC(=O)[C@H]1CC[C@H]2[C@@H]3CC[C@H]4NC(=O)C=C[C@]4(C)[C@H]3CC[C@]12C [FINASTERIDE],Not Active
2,[3H]C1CC2=CC(=O)CC[C@]2(C)[C@H]2CC[C@]3(C)C(=O)CC[C@H]3[C@H]12 (stereo partly specified),Not Active

# Molecular target: T1, 3-oxo-5-alpha-steroid 4-dehydrogenase 1 (Homo sapiens, UniProt P18405)
# T1 sequence (P18405 whole entry): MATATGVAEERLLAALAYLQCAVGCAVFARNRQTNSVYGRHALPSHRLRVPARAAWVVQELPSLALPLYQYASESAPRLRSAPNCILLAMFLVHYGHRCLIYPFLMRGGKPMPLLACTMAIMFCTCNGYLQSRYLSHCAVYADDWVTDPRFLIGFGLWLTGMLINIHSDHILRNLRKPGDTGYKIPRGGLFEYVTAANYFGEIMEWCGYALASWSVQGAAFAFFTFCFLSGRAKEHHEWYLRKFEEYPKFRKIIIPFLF
# Test: In vitro inhibition of human tSteroid 5-alpha-reductase type I in transfected 293 cells using [3H]- delta4-Androstenedione as substrate.
# Type: cell-based, HEK293
# Details: not given
# Outline: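 Homogenate of 293 cells transfected with human type 1 cDNA was the enzyme source. Compounds in ethanol were diluted in 50 mM Tris-HCl pH 7.5 with 20% glycerol and 1 mM EDTA. Screening was at 1 and 0.1 μM, with 12-point IC50 curves (0.1–1000 nM) for actives. Reactions used [3H]androstenedione and 500 μM NADPH for 60 min at 37 °C, followed by ether extraction, TLC and counting of androstanedione as % of control.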
row,Structure (SMILES),IC50
1,CC(C)(C)NC(=O)[C@H]1CCC2C3CCC4=C(S)C(=O)CC[C@]4(C)C3CC[C@@]21C (stereo partly specified),0.709 µM
2,CC(C)(C)NC(=O)[C@H]1CCC2C3CCC4=C(O)C(=O)CC[C@]4(C)C3CC[C@@]21C (stereo partly specified),> 1 µM
3,CC(C)(C)NC(=O)[C@H]1CCC2C3CCC4=C(Br)C(=O)CC[C@]4(C)C3CC[C@@]21C (stereo partly specified),0.981 µM
4,CC(C)(C)NC(=O)[C@H]1CCC2C3CCC4=C(Cl)C(=O)CC[C@]4(C)C3CC[C@@]21C (stereo partly specified),> 1 µM
5,[3H]C1CC2=CC(=O)CC[C@]2(C)[C@H]2CC[C@]3(C)C(=O)CC[C@H]3[C@H]12 (stereo partly specified),2.7 µM

# Molecular target: T2, 3-oxo-5-alpha-steroid 4-dehydrogenase 2 (Homo sapiens, UniProt P31213)
# T2 sequence (P31213 whole entry): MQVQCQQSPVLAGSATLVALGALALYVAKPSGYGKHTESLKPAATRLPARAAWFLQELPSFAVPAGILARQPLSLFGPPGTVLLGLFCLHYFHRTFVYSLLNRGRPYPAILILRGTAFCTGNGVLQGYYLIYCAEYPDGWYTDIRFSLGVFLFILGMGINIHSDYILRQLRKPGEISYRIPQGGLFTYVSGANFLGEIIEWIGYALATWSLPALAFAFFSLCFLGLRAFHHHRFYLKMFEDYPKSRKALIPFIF
# Test: In vitro inhibition of human Steroid 5-alpha-reductase type 2 in transfected SW-13 cells using [3H]- delta4-Androstenedione as substrate
# Type: cell-based
# Details: not given
# Outline: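 Homogenate of SW-13 cells transfected with human type II cDNA was the enzyme source. Compounds in ethanol were diluted in 50 mM Tris-HCl pH 7.5 with 20% glycerol and 1 mM EDTA. They were screened at 1 and 0.1 μM; those giving ≥50% inhibition at 1 μM were run at 12 concentrations, 0.1–1000 nM. Reactions used [3H]androstenedione and 500 μM NADPH for 60 min at 37 °C. Steroids were ether-extracted and TLC-separated, and androstanedione radioactivity was expressed as % of control.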
row,Structure (SMILES),IC50
1,CC(C)(C)NC(=O)[C@H]1CCC2C3CCC4=C(S)C(=O)CC[C@]4(C)C3CC[C@@]21C (stereo partly specified),0.437 µM
2,CC(C)(C)NC(=O)[C@H]1CCC2C3CCC4=C(O)C(=O)CC[C@]4(C)C3CC[C@@]21C (stereo partly specified),0.172 µM
3,CC(C)(C)NC(=O)[C@H]1CCC2C3CCC4=C(Br)C(=O)CC[C@]4(C)C3CC[C@@]21C (stereo partly specified),0.387 µM
4,CC(C)(C)NC(=O)[C@H]1CC[C@H]2[C@@H]3CC[C@H]4NC(=O)C=C[C@]4(C)[C@H]3CC[C@]12C [FINASTERIDE],0.00847 µM
5,CC(C)(C)NC(=O)[C@H]1CCC2C3CCC4=C(Cl)C(=O)CC[C@]4(C)C3CC[C@@]21C (stereo partly specified),0.192 µM
6,[3H]C1CC2=CC(=O)CC[C@]2(C)[C@H]2CC[C@]3(C)C(=O)CC[C@H]3[C@H]12 (stereo partly specified),0.0839 µM

# Molecular target: T2, 3-oxo-5-alpha-steroid 4-dehydrogenase 2
# Test: In vitro inhibition of human Steroid 5-alpha-reductase type 2 in transfected SW-13 cells using [3H]- delta4-Androstenedione as substrate; NA is not active
# Type: cell-based
# Details: not given
# Outline: (§1)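 Homogenate of SW-13 cells transfected with human type II cDNA. Compounds diluted in 50 mM Tris-HCl pH 7.5, 20% glycerol, 1 mM EDTA, first screened at 1 and 0.1 μM. Those reaching 50% inhibition at 1 μM were run at 12 levels, 0.1–1000 nM. Incubated with 5 nM [3H]androstenedione and 500 μM NADPH, 60 min, 37 °C. Ether extraction, TLC, androstanedione radioactivity as % of control.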
row,Structure (SMILES),IC50
1,CC(C)(O)C(=O)Nc1ccc([N+](=O)[O-])c(C(F)(F)F)c1 [HYDROXYFLUTAMIDE],Not Active

# Molecular target: T1, 3-oxo-5-alpha-steroid 4-dehydrogenase 1
# Test: In vitro inhibition of human Steroid 5-alpha-reductase type I in transfected 293 cells using [3H]- delta4-Androstenedione as substrate
# Type: cell-based, HEK293
# Details: not given
# Outline: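 Homogenate of 293 cells transfected with human type 1 5α-reductase cDNA was used as enzyme. Compounds were dissolved in ethanol and diluted in 50 mM Tris-HCl pH 7.5 with 20% glycerol and 1 mM EDTA. They were screened at 1 and 0.1 μM; those giving ≥50% inhibition at 1 μM were tested at 12 concentrations from 0.1 to 1000 nM. Incubation used [3H]androstenedione and 500 μM NADPH for 60 min at 37 °C, followed by ether extraction, TLC, and counting of androstanedione as % of control.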
row,Structure (SMILES),IC50
1,CC(C)(C)NC(=O)[C@H]1CC[C@H]2[C@@H]3CC[C@H]4NC(=O)C=C[C@]4(C)[C@H]3CC[C@]12C [FINASTERIDE],0.218 µM

# Molecular target: T1, 3-oxo-5-alpha-steroid 4-dehydrogenase 1
# Test: In vitro inhibition of human Steroid 5-alpha-reductase type I in transfected 293 cells using [3H]- delta4-Androstenedione as substrate; NA is not active
# Type: cell-based
# Details: hek293
# Outline: as §1, with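 “of 293” for “of SW-13”, “type 1” for “type II”, “with 1” for “with 5”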
row,Structure (SMILES),IC50
1,CC(C)(O)C(=O)Nc1ccc([N+](=O)[O-])c(C(F)(F)F)c1 [HYDROXYFLUTAMIDE],Not Active
